# The list is not random: actives were taken first. Their share in the collection is about 1.9%.
# NR1D1 modulator: modulators of human Rev-erb alpha DNA binding. P20393. Rev-erbα–FITC-DNA binding, fluorescence polarization, 90 min. activity, % at 10 µM. hit rate 0.79% among 370,000. AID 1259318;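 active = activity above about 14%, limit read from the data; passing the limit was not always enough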;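 also: 0% = DMSO wells with 35 nM protein and 100% = DMSO wells with 750 nM protein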
# NR2E3 ag-1: agonists of human NR2E3 nuclear receptor; CHO-S Gal4-NCOR/VP16-NR2E3 two-hybrid, luciferase; Q9Y5X4; inhibition of corepressor binding, % at 3.98 µM; hit rate 0.35% among 360,000;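 active = inhibition above the mean of all tested compounds plus 3 SD, cut at about 70% in these data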;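 also: 0% = DMSO with NR2E3 transfected cells and 100% = cells lacking NR2E3 construct; higher means lower luciferase signal from less NR2E3 corepressor binding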
# Target sequence (Q9Y5X4 whole entry, looked up, the tested form may be a part): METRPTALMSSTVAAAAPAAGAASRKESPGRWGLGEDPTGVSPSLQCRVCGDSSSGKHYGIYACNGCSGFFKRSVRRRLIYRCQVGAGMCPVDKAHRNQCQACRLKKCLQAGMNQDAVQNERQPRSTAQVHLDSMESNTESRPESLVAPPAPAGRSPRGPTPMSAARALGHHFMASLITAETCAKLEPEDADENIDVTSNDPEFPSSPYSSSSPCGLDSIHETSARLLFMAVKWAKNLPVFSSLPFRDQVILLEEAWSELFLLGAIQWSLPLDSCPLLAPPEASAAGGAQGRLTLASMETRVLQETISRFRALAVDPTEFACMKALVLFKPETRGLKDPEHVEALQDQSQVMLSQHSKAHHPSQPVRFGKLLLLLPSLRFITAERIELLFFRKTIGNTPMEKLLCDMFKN
# MT1-MMP act inh: blocks activation of human MT1-MMP | HT1080 RFP-PRO-GFP cells, GFP/RFP ratio fluorescence, overnight; percent of plate control window, DMSO zero | hit rate 0.061% among 360,000 | AID 651647 | GFP/RFP ratio change, % at 20 µM;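 active = GFP/RFP ratio change of at least 30% with cell ATP level not reduced by more than half and red fluorescence within 50% of control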
#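 Assay system: HT1080 cells carrying an RFP-PRO-GFP reporter | Dosing: Single dose of 20 µM compound, 1% DMSO final | Incubation: Cells overnight before dosing, compound overnight, 37 °C, 5% CO2 | Evaluation: GFP/RFP fluorescence ratio | Control set: DMSO and RFP-L50D-GFP cell wells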
# NR2E3 ag-2: NR2E3 (human) agonism. Q9Y5X4. GST-NR2E3/biotin-RetCOR TR-FRET, 1536-well. inhibition of corepressor binding, % at 4.78 µM. hit rate 0.12% among 320,000. AID 2300;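 active = percent inhibition above the cutoff of mean plus 3 SD of all tested compounds, set per screening campaign, cut at about 20% in these data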;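 also: 0% = DMSO wells and 100% = biotin wells as full block of FRET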
#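 Material: NR2E3–RetCOR corepressor complex | Quantity: 1.35 nM GST-tagged NR2E3 final | Schedule: 5 h at 4 °C | Replication: Singlicate compound wells | Reagent: RetCOR corepressor, biotinylated, 7 nM | Controls: Biotin wells as high control, 0.6% DMSO wells as low control | Signal: TR-FRET, Eu(K)-anti-GST donor, streptavidin-D2 acceptor, ex 340, em 617/671 nm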
# PG9 Ab binder: PG9 antibody binding by small molecule; TR-FRET gp120-PG9 antibody binding; inhibition, % at 6.7 µM; hit rate 0.43% among 360,000; AID 624416; in the data active = inhibition above about 8.5%
# SKN-1 block: blocks SKN-1 activity in C. elegans. inhibition, % at 21.8 µM. AID 624304. hit rate 0.49% among 360,000. C. elegans VP596 Pgst-4::GFP/RFP ratio, acrylamide-induced, 24 h;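 active = interference check ratio from 0.5 to 1.5 plus GFP to RFP signal ratio inhibition reaching or exceeding a fixed threshold, cut at about 30% in these data, passing the limit was not always enough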
# NR2E3 ag confirm: confirmation of human NR2E3 agonists | inhibition, % at 3.98 µM | AID 624378 | hit rate 51% among 2,300 | shares compounds with NR2E3 ag-1 | CHO-S mammalian two-hybrid NR2E3-NCOR, luciferase luminescence;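 active = average inhibition above a cutoff equal to the mean inhibition of all tested compounds plus one SD, cut at about 70% in these data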;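 also: 0% = DMSO in NR2E3 cells and 100% = DMSO in cells lacking NR2E3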
# GAL4-VP16 luc: GAL4-VP16 reporter inhibition in NR2E3 agonist counterscreen. shares compounds with NR2E3 ag-1. CHO-S GAL4-VP16 luciferase reporter, luminescence. inhibition, % at 3.98 µM. hit rate 29% among 2,300;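 active = mean inhibition above a cutoff equal to the average over all tested compounds plus one standard deviation, cut at about 70% in these data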;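 also: luciferase from a UAS reporter driven by GAL4-VP16 transactivation; 0% = DMSO with VP16-transfected cells and 100% = DMSO with cells lacking VP16; higher means less reporter light so more repression of VP16 activity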
# The depositor's hits bear a star; . = no result given.
SMILES,NR1D1 modulator,NR2E3 ag-1,MT1-MMP act inh,NR2E3 ag-2,PG9 Ab binder,SKN-1 block,NR2E3 ag confirm,GAL4-VP16 luc
O=C1NC(=S)SC1=Cc1ccccc1Br,3.9,73.6*,0.6,.,0.2,0.6,95.2*,72.3*
CCN(CC)S(=O)(=O)c1ccc(C(=O)NNC(=O)c2csc(N3CCOCC3)n2)cc1,-0.9,1.1,-3.4,-0.9,2.6,9.2,.,.
C/C(=N\NC(=O)Cc1cccs1)c1ccco1,-0.8,.,.,.,.,.,.,.
Cc1c(C(=O)N2CCN(c3ccc(F)cc3)CC2)sc2ncnc(N3CCN(c4ccccn4)CC3)c12,3.3,-17.7,1.4,1.4,-0.4,11.4,.,.
CCCCn1c(NC(=O)CC)c(C#N)c2nc3ccccc3nc21,.,12.2,-3.6,-1.0,0.1,5.8,.,.
Fc1ccc(-c2ccc3c(n2)CCCN3Cc2ccccc2C(F)(F)F)cc1,0.7,.,.,.,-3.0,.,.,.
COc1cnc(-c2ccccn2)nc1Sc1ccc(C)cc1,-5.1,94.0*,-1.9,0.7,1.7,8.6,42.0,29.7
CC(C)(C)c1ccc(-n2ncc3c2CCCC3NC(=O)C2(C(N)=O)CC2)cc1 (stereo not given),-6.4,99.9*,12.6,-2.1,-2.4,-21.3,91.9*,81.0*
COc1cc(CNCCSc2nnnn2C)cc(Br)c1OCc1ccccc1F,5.4,16.8,2.1,1.1,0.7,-3.2,.,.
Cc1ccccc1-n1c(SCC(=O)Nc2ccccc2Cl)nc2n[nH]c(C)c2c1=N,0.1,4.3,2.4,-2.0,-1.1,12.8,.,.
c1ccc2c(c1)OCC(CNc1ncnc3sccc13)O2 (stereo not given),.,84.0*,-4.5,2.2,-2.3,-11.5,96.9*,86.6*
CCCCn1c(=N)n(CC(O)COc2cccc(C)c2)c2ccccc21 (stereo not given),0.1,48.8,.,-2.1,0.9,29.9,-8.8,29.9
CC(C)OCCCNc1nc2c(-c3ccccc3)nnn2c2ccccc12,.,.,.,6.0,.,.,.,.
CC(=O)NCCNc1nc2c(-c3cccc(C)c3)nnn2c2ccccc12,0.9,2.0,2.6,2.1,3.6,22.6,.,.
COC(=O)Cc1ccc(NC(=O)c2ccc(C(C)(C)C)cc2)cc1,1.4,56.0,1.6,0.2,1.4,2.7,57.7,48.8
O=C(COc1ccccc1[N+](=O)[O-])Nc1ccc(NC(=O)c2cc3ccccc3o2)cc1,-25.0,-45.1,-3.2,2.6,-1.5,-0.2,.,.
CC1Cc2ccccc2N1S(=O)(=O)c1cccc(C(=O)NNC(=O)c2ccccc2F)c1 (stereo not given),-1.8,-2.1,2.6,1.2,-0.1,-1.0,.,.
CCCn1c(CN2CCN(c3cccc(Cl)c3)CC2)nc2c1c(=O)n(C)c(=O)n2C,2.4,92.6*,-4.3,-0.9,-0.5,4.6,93.7*,85.0*
CC(=O)NC(c1cccs1)c1cc([N+](=O)[O-])c2cccnc2c1O (stereo not given),-1.2,80.6*,6.0,1.5,-0.3,6.2,97.6*,54.5
CC(=O)Nc1ccc(NC(=O)c2cc(-c3cc(F)ccc3OCC3CCCO3)n[nH]2)cc1 (stereo not given),8.4,-19.0,0.0,.,0.9,-2.4,.,.
CNC(=O)OCc1nc(SSC(C)(C)C)n(C)c1COC(=O)NC,4.4,55.4,18.5,.,0.5,-4.4,27.8,12.2
O=C(CCCN1C(=O)S/C(=C\C=C\c2ccccc2)C1=O)Nc1ccc(C(=O)O)cc1,-9.2,54.4,-0.5,0.7,-1.2,5.6,8.0,58.0
COc1ccc(C(=O)Nc2ccc(Cn3ccnc3)cc2)cc1OC,3.5,-39.5,0.9,2.1,0.2,1.4,.,.
CC(C)(C)c1ccc(-n2ncc3c2CCCC3NC(=O)CN2CCCCC2=O)cc1 (stereo not given),-4.2,58.5,-2.5,-5.4,-1.4,-4.6,14.9,39.4
NC1=C(Cl)C(=O)c2ccc(S(N)(=O)=O)cc2C1=O,-13.9,71.5*,-25.8,.,-17.4,11.5,9.7,18.9
SMILES,NR1D1 modulator,NR2E3 ag-1,MT1-MMP act inh,NR2E3 ag-2,PG9 Ab binder,SKN-1 block,NR2E3 ag confirm,GAL4-VP16 luc
CCCc1nc2c(=O)n(C)c(=O)nc-2n(C)n1,-26.5,104.5*,-25.5,.,-1.2,-7.7,100.6*,85.5*
Nc1ncnc2c1c(-c1ccc(Oc3ccccc3)cc1)cn2C1CCCC1,0.4,74.3*,-3.4,4.2,0.5,-1.3,85.7*,71.5*
COC(=O)c1ccc(-c2cccc(CN3CCN(c4ncc(Cc5ccccc5)cn4)CC3)c2)cc1,10.2,.,.,.,-2.7,.,.,.
Cc1ccc(OCc2cc(C(=O)N(C)Cc3cnn(-c4ccccc4C)c3)no2)cn1,-4.1,79.5*,1.9,1.0,0.1,7.1,55.8,48.8
COc1ccc(CCNc2ncnc3sccc23)cc1OC,1.8,89.9*,-6.2,-4.0,0.4,-4.3,98.3*,89.9*
COC(=O)C1=C(CN2CCCc3ccccc32)NC(=O)NC1c1ccc(F)cc1 (stereo not given),5.1,83.6*,-15.3,1.8,1.9,-0.5,66.5,66.8
Cc1ccc(NS(=O)(=O)c2ccc3c(c2)NC(=O)CCS3)cc1C,4.8,53.6,-8.5,-0.7,1.5,-2.5,-1.6,22.2
CCn1cc(C(=O)NC2CCCc3c2cnn3-c2cccc(C)c2C)cn1 (stereo not given),1.2,104.9*,4.7,-0.1,-0.4,7.9,94.8*,88.3*
C=CCN=C1NN=C(c2cc(C)n(CC=C)c2C)CS1,-6.6,54.6,2.8,-1.4,-1.3,19.4,54.8,32.0
Cc1cnc(NC(=O)CCCc2nc3ccccc3s2)s1,-2.8,109.0*,3.6,7.7,1.5,-27.8,98.3*,23.3
Cc1cc(C(=O)NC2CCCc3c2cnn3-c2ccc(C(C)(C)C)cc2)nn1C (stereo not given),3.9,101.4*,4.1,-5.0,-1.2,3.7,93.7*,81.5*
Cc1cc(N2CCN(CC(C)(C)O)C[C@@H]2C)ccc1N1CCN(Cc2ccccc2)[C@@H](C)C1,-4.9,.,.,.,1.3,.,.,.
CN(C(=O)CSc1ncnc2c(-c3cccs3)nsc12)C1CCCCC1,-16.4,.,.,.,-1.6,.,.,.
O=C(c1cnn(-c2ccccc2)c1)c1cc(Br)ccc1O,-3.1,10.6,-4.5,3.9,-1.4,12.2,.,.

# High-throughput results as filed in PubChem.
